Test results from ChEMBL document CHEMBL3351702, “Design, synthesis and characterization of fluoro substituted novel pyrazolylpyrazolines scaffold and their pharmacological screening” (Eur J Med Chem, 2014).
Values after ≈ are worked out from the molar mass of the structure shown.

Experiments:
[1] = system: Mycobacterium tuberculosis; assay: Antituberculosis activity against Mycobacterium tuberculosis H37Rv assessed as inhibition of colony formation at 250 ug/ml after 4 weeks of incubation; format: functional; conditions: 672 h
Plasmodium falciparum = assay: Antimalarial activity against chloroquine ane quinine-sensitive ring stage of Plasmodium falciparum assessed as inhibition of parasite growth after 48 hrs; format: functional, organism-based
Method in brief: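 P. falciparum field strain from a Surat hospital, cultured by a modified Trager–Jensen method and synchronized with 5% D-sorbitol at ring stage. Rings at 1–2% parasitaemia and 2.5% haematocrit in hypoxanthine-free RPMI-1640 with 10% human plasma. Exposed to 7 concentrations, diluted from DMSO stocks, for one 48 h cycle at 37 °C. Growth inhibition % measured; IC50 by interpolation; duplicate runs, mean reported.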

Aspergillus fumigatus = assay: Antimicrobial activity against Aspergillus fumigatus MTCC 3008 assessed as absence of visible growth after 24 to 48 hrs by broth micro dilution method; format: functional
Method in brief: (§1)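 Fungal broth microdilution following NCCLS, in Sabouraud dextrose broth, with compounds diluted from DMSO and inoculum adjusted to 10⁸ CFU/mL by turbidity. Growth read at 24 and 48 h. MIC is the highest dilution preventing turbidity after spot subculture. Griseofulvin and nystatin were the references.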

Bacillus subtilis = assay: Antimicrobial activity against Bacillus subtilis MTCC 441 assessed as absence of visible growth after 24 to 48 hrs by broth micro dilution method; format: functional
Clostridium tetani = assay: Antimicrobial activity against Clostridium tetani MTCC 449 assessed as absence of visible growth after 24 to 48 hrs by broth micro dilution method; format: functional
Salmonella typhi = assay: Antimicrobial activity against Salmonella typhi MTCC 98 assessed as absence of visible growth after 24 to 48 hrs by broth micro dilution method; format: functional, Salmonella enterica subsp. enterica serovar Typhi; conditions: Salmonella enterica
Escherichia coli = assay: Antimicrobial activity against Escherichia coli MTCC 443 assessed as absence of visible growth after 24 to 48 hrs by broth micro dilution method; format: functional
Candida albicans = assay: Antimicrobial activity against Candida albicans MTCC 227 assessed as absence of visible growth after 24 to 48 hrs by broth micro dilution method; format: functional; method in brief: as §1
Streptococcus pneumoniae = assay: Antimicrobial activity against Streptococcus pneumoniae MTCC 1936 assessed as absence of visible growth after 24 to 48 hrs by broth micro dilution method; format: functional
Vibrio cholerae = assay: Antimicrobial activity against Vibrio cholerae MTCC 3906 assessed as absence of visible growth after 24 to 48 hrs by broth micro dilution method; format: functional

Compound	inhibition at 250 µg/mL [1]	IC50 (Plasmodium falciparum)	MIC (Aspergillus fumigatus)	MIC (Bacillus subtilis)	MIC (Clostridium tetani)	MIC (Salmonella typhi)	MIC (Escherichia coli)	MIC (Candida albicans)	MIC (Streptococcus pneumoniae)	MIC (Vibrio cholerae)
CO[C@H]1/C=C/O[C@@]2(C)Oc3c(C)c(O)c4c(O)c(c(/C=N/N5CCN(C)CC5)c(O)c4c3C2=O)NC(=O)/C(C)=C\C=C\[C@H](C)[C@H](O)[C@@H](C)[C@@H](O)[C@@H](C)[C@H](OC(C)=O)[C@@H]1C [RIFAMPIN]	98%									
COc1ccc(N2N=C(c3ccc(F)cc3)CC2c2c(C)nn(-c3ccccc3)c2Oc2ccc(F)cc2)cc1 (stereo not drawn)	74%	0.25 mg/L (≈ 0.466 µM)	250 mg/L (≈ 466 µM)	62.5 mg/L (≈ 116 µM)	200 mg/L (≈ 373 µM)	500 mg/L (≈ 932 µM)	500 mg/L (≈ 932 µM)	500 mg/L (≈ 932 µM)	125 mg/L (≈ 233 µM)	100 mg/L (≈ 186 µM)
Cc1nn(-c2ccccc2)c(Oc2cccc(C(F)(F)F)c2)c1C1CC(c2ccc(F)cc2)=NN1c1ccc(Br)cc1 (stereo not drawn)	91%	1.46 mg/L (≈ 2.3 µM)	500 mg/L (≈ 787 µM)	250 mg/L (≈ 393 µM)	250 mg/L (≈ 393 µM)	200 mg/L (≈ 315 µM)	250 mg/L (≈ 393 µM)	1000 mg/L (≈ 1570 µM)	500 mg/L (≈ 787 µM)	250 mg/L (≈ 393 µM)
Cc1nn(-c2ccccc2)c(Oc2cccc(F)c2)c1C1CC(c2ccc(F)cc2)=NN1c1ccc(Br)cc1 (stereo not drawn)	56%	0.06 mg/L (≈ 0.102 µM)	> 1000 mg/L	250 mg/L (≈ 427 µM)	250 mg/L (≈ 427 µM)	200 mg/L (≈ 342 µM)	500 mg/L (≈ 854 µM)	250 mg/L (≈ 427 µM)	500 mg/L (≈ 854 µM)	125 mg/L (≈ 214 µM)
COC1=CC(=O)C[C@@H](C)[C@]12Oc1c(Cl)c(OC)cc(OC)c1C2=O [GRISEOFULVIN]			100 mg/L (≈ 283 µM)					500 mg/L (≈ 1420 µM)		
O=C(O)c1cn(C2CC2)c2cc(N3CCNCC3)c(F)cc2c1=O [CIPROFLOXACIN]						25 mg/L (≈ 75.4 µM)	25 mg/L (≈ 75.4 µM)		25 mg/L (≈ 75.4 µM)	25 mg/L (≈ 75.4 µM)
Cc1nn(-c2ccccc2)c(Oc2ccccc2F)c1C1CC(c2ccc(F)cc2)=NN1c1ccc(Br)cc1 (stereo not drawn)	94%	0.088 mg/L (≈ 0.15 µM)	1000 mg/L (≈ 1710 µM)	200 mg/L (≈ 342 µM)	500 mg/L (≈ 854 µM)	200 mg/L (≈ 342 µM)	100 mg/L (≈ 171 µM)	250 mg/L (≈ 427 µM)	250 mg/L (≈ 427 µM)	500 mg/L (≈ 854 µM)
COc1ccc(N2N=C(c3ccc(F)cc3)CC2c2c(C)nn(-c3ccccc3)c2Oc2cccc(C(F)(F)F)c2)cc1 (stereo not drawn)	52%	0.3 mg/L (≈ 0.511 µM)	500 mg/L (≈ 852 µM)	100 mg/L (≈ 170 µM)	200 mg/L (≈ 341 µM)	100 mg/L (≈ 170 µM)	100 mg/L (≈ 170 µM)	250 mg/L (≈ 426 µM)	200 mg/L (≈ 341 µM)	250 mg/L (≈ 426 µM)
NYSTATIN			100 mg/L					100 mg/L		
Cc1nn(-c2ccccc2)c(Oc2ccc(F)cc2)c1C1CC(c2ccc(F)cc2)=NN1c1ccc(F)cc1 (stereo not drawn)	40%	0.022 mg/L (≈ 0.0419 µM)	> 1000 mg/L	500 mg/L (≈ 953 µM)	250 mg/L (≈ 477 µM)	250 mg/L (≈ 477 µM)	500 mg/L (≈ 953 µM)	200 mg/L (≈ 381 µM)	100 mg/L (≈ 191 µM)	200 mg/L (≈ 381 µM)
COc1ccc(N2N=C(c3ccc(F)cc3)CC2c2c(C)nn(-c3ccccc3)c2Oc2ccccc2F)cc1 (stereo not drawn)	22%	0.65 mg/L (≈ 1.21 µM)	250 mg/L (≈ 466 µM)	100 mg/L (≈ 186 µM)	500 mg/L (≈ 932 µM)	500 mg/L (≈ 932 µM)	500 mg/L (≈ 932 µM)	500 mg/L (≈ 932 µM)	500 mg/L (≈ 932 µM)	500 mg/L (≈ 932 µM)
Cc1nn(-c2ccccc2)c(Oc2ccc(F)cc2)c1C1CC(c2ccc(F)cc2)=NN1c1ccc(Br)cc1 (stereo not drawn)	96%	0.025 mg/L (≈ 0.0427 µM)	> 1000 mg/L	500 mg/L (≈ 854 µM)	125 mg/L (≈ 214 µM)	200 mg/L (≈ 342 µM)	200 mg/L (≈ 342 µM)	500 mg/L (≈ 854 µM)	500 mg/L (≈ 854 µM)	500 mg/L (≈ 854 µM)
COc1ccc(N2N=C(c3ccc(F)cc3)CC2c2c(C)nn(-c3ccccc3)c2Oc2cccc(F)c2)cc1 (stereo not drawn)	56%	0.57 mg/L (≈ 1.06 µM)	> 1000 mg/L	200 mg/L (≈ 373 µM)	200 mg/L (≈ 373 µM)	500 mg/L (≈ 932 µM)	500 mg/L (≈ 932 µM)	1000 mg/L (≈ 1860 µM)	100 mg/L (≈ 186 µM)	200 mg/L (≈ 373 µM)
CC1(C)S[C@@H]2[C@H](NC(=O)[C@H](N)c3ccccc3)C(=O)N2[C@H]1C(=O)O [AMPICILLIN]				250 mg/L (≈ 715 µM)	250 mg/L (≈ 715 µM)	100 mg/L (≈ 286 µM)	100 mg/L (≈ 286 µM)		100 mg/L (≈ 286 µM)	100 mg/L (≈ 286 µM)
CCn1cc(C(=O)O)c(=O)c2cc(F)c(N3CCNCC3)cc21 [NORFLOXACIN]				100 mg/L (≈ 313 µM)	50 mg/L (≈ 157 µM)	10 mg/L (≈ 31.3 µM)	10 mg/L (≈ 31.3 µM)		10 mg/L (≈ 31.3 µM)	10 mg/L (≈ 31.3 µM)
O=C(N[C@H](CO)[C@H](O)c1ccc([N+](=O)[O-])cc1)C(Cl)Cl [CHLORAMPHENICOL]				50 mg/L (≈ 155 µM)	50 mg/L (≈ 155 µM)	50 mg/L (≈ 155 µM)	50 mg/L (≈ 155 µM)		50 mg/L (≈ 155 µM)	50 mg/L (≈ 155 µM)
C=C[C@H]1CN2CC[C@H]1C[C@H]2[C@H](O)c1ccnc2ccc(OC)cc12 [QUININE]		0.268 mg/L (≈ 0.826 µM)								
Cc1nn(-c2ccccc2)c(Oc2ccccc2F)c1C1CC(c2ccc(F)cc2)=NN1c1ccc(F)cc1 (stereo not drawn)	10%	0.025 mg/L (≈ 0.0477 µM)	100 mg/L (≈ 191 µM)	500 mg/L (≈ 953 µM)	250 mg/L (≈ 477 µM)	250 mg/L (≈ 477 µM)	200 mg/L (≈ 381 µM)	1000 mg/L (≈ 1910 µM)	250 mg/L (≈ 477 µM)	250 mg/L (≈ 477 µM)
